# Calls of active or inactive are those of the source. The rule behind the calls is not given here.
# Key:
# Rattus norvegicus [1] = assay: Antiosteoporotic activity in ovariectomized po dosed rat assessed as decrease in serum serotonin level administered for 30 days by HPLC analysis; format: functional, organism-based
# Procedure, shortened: (§1)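 Female rats, 12 weeks old (220 g), bilateral ovariectomy under ip pentobarbital; from 3 days after surgery, 9a given orally once daily at 1, 10 or 20 mg/kg in 5% ethanol/95% water for 30 days, n = 8. Serum (HClO4-deproteinized) or brain homogenate (HClO4 plus NaH2PO4/acetonitrile) run on RP-C18 HPLC with fluorescence detection (ex 290/em 330 nm).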
# Rattus norvegicus [2] = assay: Antiosteoporotic activity in ovariectomized po dosed rat assessed as increase in serum P1NP level administered for 30 days by ELISA; format: functional, organism-based
# Procedure, shortened: (§2)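 OVX female rats (12 weeks old), oral 9a at 1, 10 or 20 mg/kg per day in 5% ethanol vehicle, starting 3 days post-surgery, for 30 days, n = 8. Serum was taken at the end, centrifuged and stored at −20 °C. P1NP or CTX-1 was measured by ELISA kit and reported as means ± SD.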
# Rattus norvegicus [3] = assay: Antiosteoporotic activity in ovariectomized rat assessed as increase in trabecular thickness at 1 mg/kg/day, po for 30 days by microcomputed tomographic analysis; format: functional, organism-based; conditions: Trabecula
# Procedure, shortened: (§3)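 Ovariectomized 12-week-old female rats dosed orally once daily with 9a (1, 10, 20 mg/kg/day, 5% ethanol vehicle) for 30 days, beginning 3 days after surgery, n = 8 per group. Lumbar vertebrae were collected after CO2 euthanasia and scanned by micro-CT for BV/TV, Tb.Th, Tb.N, Tb.Sp and BMD.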
# Rattus norvegicus [4] = assay: Antiosteoporotic activity in ovariectomized rat assessed as decrease in gut serotonin level at 10 mg/kg, po qd for 7 days by HPLC analysis relative to control; format: functional; design: scale not given: the % may be the effect or the level left
# Procedure, shortened: (§4)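 Female rats, 12 weeks old (220 g), underwent bilateral ovariectomy under ip pentobarbital; sham controls included; n = 5 per group. Oral dosing in vehicle of 5% ethanol/95% water began 3 days post-surgery, once daily for 7 days. Small intestine (jejunum, ileum) was homogenised in 5% HClO4 and mobile phase. Serotonin was read by C18 HPLC with fluorescence detection (ex 290/em 330 nm).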
# Rattus norvegicus [5] = assay: Antiosteoporotic activity in ovariectomized rat assessed as decrease in trabecular separation at 10 to 20 mg/kg/day, po for 30 days by microcomputed tomographic analysis relative to control; format: functional, Trabecula; design: scale not given: the % may be the effect or the level left
# Procedure, shortened: (§5)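 Female rats, 12 weeks old, underwent bilateral ovariectomy; sham, OVX-vehicle and ip PTH 20 μg/kg/day groups were included; n = 8. Oral dosing at 1, 10 and 20 mg/kg/day in 5% ethanol/95% water began 3 days post-surgery, once daily for 30 days. Lumbar vertebrae were scanned by μCT for BV/TV, Tb.Th, Tb.N, Tb.Sp and BMD.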
# Rattus norvegicus [6] = assay: Antiosteoporotic activity in ovariectomized rat assessed as increase in trabecular thickness at 10 to 20 mg/kg/day, po for 30 days by microcomputed tomographic analysis relative to control; format: functional, Trabecula; procedure, shortened: as §5
# Rattus norvegicus [7] = assay: Antiosteoporotic activity in ovariectomized rat assessed as increase in bone mineral density at 1 mg/kg/day, po for 30 days by microcomputed tomographic analysis; format: functional, organism-based; procedure, shortened: as §3
# Rattus norvegicus [8] = assay: Antiosteoporotic activity in ovariectomized rat assessed as increase in trabecular bone volume fraction at 10 to 20 mg/kg/day, po for 30 days by microcomputed tomographic analysis relative to control; format: functional, Trabecula; procedure, shortened: as §5
# [9] = Cytotoxicity against rat PC12 cells by MTT assay; format: cell-based; conditions: pc-12
# Procedure, shortened: (§6)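 RBL2H3 cells (α-MEM) or PC12 cells (D-MEM), both with 10% FBS, treated at a single dose in 0.1% DMSO; 0.1% DMSO control; 37 °C, 5% CO2. MTT (5 mg/mL) added 4 h before the end, then SDS/DMF lysis buffer (pH 7.2) for 6 h; absorbance read at 570 nm. Cytotoxicity % calculated from background-corrected OD versus control.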
# Rattus norvegicus [10] = assay: Antiosteoporotic activity in ovariectomized rat assessed as increase in trabecular number at 10 to 20 mg/kg/day, po for 30 days by microcomputed tomographic analysis relative to control; format: functional, Trabecula; procedure, shortened: as §5
# Rattus norvegicus [11] = assay: Effect on endometrial luminal epithelium with undeveloped endometrial gland in ovariectomized rat at 10 to 20 mg/kg/day, po for 30 days by hematoxylin-eosin staining-based light microscopic analysis; format: ADME, organism-based; design: route oral; conditions: in vivo, 720 h
# Procedure, shortened: (§7)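 OVX rats dosed orally with 9a (1, 10, 20 mg/kg/day) for 30 days from 3 days post-surgery. Uteri and livers were collected at the end, then sectioned, stained and examined by light microscopy for endometrial luminal epithelium, glands and liver morphology/pathology.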
# Rattus norvegicus [12] = assay: Antiosteoporotic activity in ovariectomized rat assessed as increase in bone mineral density at 10 to 20 mg/kg/day, po for 30 days by microcomputed tomographic analysis relative to control; format: functional; procedure, shortened: as §5
# Rattus norvegicus [13] = assay: Antiosteoporotic activity in ovariectomized rat assessed as decrease in serum CTX-1 level at 10 to 20 mg/kg/day, po for 30 days by ELISA; format: functional, organism-based; procedure, shortened: as §2
# Rattus norvegicus [14] = assay: Antiosteoporotic activity in ovariectomized rat assessed as decrease in trabecular separation at 1 mg/kg/day, po for 30 days by microcomputed tomographic analysis; format: functional, organism-based; conditions: Trabecula; procedure, shortened: as §3
# Brain = assay: Drug uptake in ovariectomized rat brain at 10 to 20 mg/kg, po qd for 7 days by LC-MS analysis; format: ADME, organism-based; design: dose 10-20 mg/kg, route oral; conditions: in vivo, 168 h
# Procedure, shortened: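 OVX rats given oral 9a at 10 or 20 mg/kg once daily for 7 days, starting 3 days after surgery, n = 5. Brain homogenate (about 2.0 g) extracted with 5% HClO4 and ethyl acetate, centrifuged; the organic layer was dried and analysed by LC-MS/MS (limit of detection 12.4 pg).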
# Rattus norvegicus [15] = assay: Effect on brain serotonin level in ovariectomized rat at 1 to 20 mg/kg/day, po for 30 days by RP-HPLC analysis; format: functional, organism-based; procedure, shortened: as §1
# Rattus norvegicus [16] = assay: Antiosteoporotic activity in ovariectomized rat assessed as decrease in gut serotonin level at 20 mg/kg, po qd for 7 days by HPLC analysis relative to control; format: functional; design: scale not given: the % may be the effect or the level left; procedure, shortened: as §4
# [17] = Cytotoxicity against rat RBL2H3 cells by MTT assay; format: cell-based; design: concentration or dose not given beside the values; conditions: rbl-2h3; procedure, shortened: as §6
# Rattus norvegicus [18] = assay: Antiosteoporotic activity in ovariectomized rat assessed as increase in trabecular bone volume fraction at 1 mg/kg/day, po for 30 days by microcomputed tomographic analysis; format: functional, organism-based; conditions: Trabecula; procedure, shortened: as §3
# Rattus norvegicus [19] = assay: Antiosteoporotic activity in ovariectomized rat assessed as increase in trabecular number at 1 mg/kg/day, po for 30 days by microcomputed tomographic analysis; format: functional, organism-based; conditions: Trabecula; procedure, shortened: as §3
# Rattus norvegicus [20] = assay: Effect on liver pathology in ovariectomized rat at 10 to 20 mg/kg/day, po for 30 days by hematoxylin-eosin staining-based light microscopic analysis; format: ADME, organism-based; design: route oral; conditions: in vivo, 720 h; procedure, shortened: as §7
# Rattus norvegicus [21] = assay: Effect on liver morphology in ovariectomized rat at 10 to 20 mg/kg/day, po for 30 days by hematoxylin-eosin staining-based light microscopic analysis; format: ADME, organism-based; design: route oral; conditions: in vivo, 720 h; procedure, shortened: as §7
compound,measurement,setting,value
CCOC(=O)CNC(=O)[C@]12CC[C@@H](C)[C@H](C)[C@H]1C1=CC[C@@H]3[C@@]4(C)Cc5nc6ccccc6nc5C(C)(C)[C@@H]4CC[C@@]3(C)[C@]1(C)CC2,Activity,Rattus norvegicus [1],Dose-dependent effect
same,Activity,Rattus norvegicus [2],Dose-dependent effect
same,Activity,Rattus norvegicus [3],inactive
same,Activity,Rattus norvegicus [4],34%
same,Activity,Rattus norvegicus [5],-24.9%
same,Activity,Rattus norvegicus [6],24%
same,Activity,Rattus norvegicus [7],inactive
same,Activity,Rattus norvegicus [8],28%
same,Activity,[9],Non-toxic
same,Activity,Rattus norvegicus [10],43.3%
same,Activity,Rattus norvegicus [11],Non-toxic
same,Activity,Rattus norvegicus [12],22.6%
same,Activity,Rattus norvegicus [13],inactive
same,Activity,Rattus norvegicus [14],inactive
same,Drug uptake,Brain,Not Active
same,Activity,Rattus norvegicus [15],inactive
same,Activity,Rattus norvegicus [16],36%
same,Activity,[17],1%
same,Activity,Rattus norvegicus [18],inactive
same,Activity,Rattus norvegicus [19],inactive
same,Activity,Rattus norvegicus [20],Non-toxic
same,Activity,Rattus norvegicus [21],Non-toxic

# Source: ChEMBL document CHEMBL3286111, “Tryptophan hydroxylase 1 (Tph-1)-targeted bone anabolic agents for osteoporosis” (J Med Chem, 2014)
